# ChEMBL document CHEMBL2311361, “Diminutive effect on T and B-cell proliferation of non-cytotoxic α-santonin derived 1,2,3-triazoles: a report” (Eur J Med Chem, 2013)
# Columns and labels:
# [1] = Immunosuppressive activity in Balb/c mouse T cells assessed as inhibition of concanavalin A-induced cell proliferation at 10^-5 M after 48 hrs by MTT assay; format: functional
# How it was run: (§1)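 Spleens taken aseptically from Balb/c mice (18–22 g). Single-cell suspension made in incomplete RPMI, RBCs lysed with Tris-ammonium chloride, cells washed, resuspended in complete RPMI and checked for viability by trypan blue. Cells seeded at 1 × 10⁶ cells/mL. Compounds in DMSO tested at 1×10⁻⁴, 1×10⁻⁵ and 1×10⁻⁶ M, 48 h, 37 °C, 5% CO₂.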
# [2] = Cytotoxicity against in Balb/c mouse B cells at 10^-6 M after 48 hrs by MTT assay; format: cell-based; details: 1 µM; how it was run: as §1
# [3] = Cytotoxicity against in Balb/c mouse T cells at 10^-6 M after 48 hrs by MTT assay; format: cell-based; details: t-cell, 1 µM; how it was run: as §1
# [4] = Immunosuppressive activity in Balb/c mouse B cells assessed as inhibition of LPS-induced cell proliferation at 10^-6 M after 48 hrs by MTT assay; format: functional; how it was run: as §1
# [5] = Immunosuppressive activity in Balb/c mouse B cells assessed as inhibition of LPS-induced cell proliferation at 10^-4 M after 48 hrs by MTT assay; format: functional; how it was run: as §1
# [6] = Cytotoxicity against in Balb/c mouse T cells at 10^-5 M after 48 hrs by MTT assay; format: cell-based; details: t-cell, 10 µM; how it was run: as §1
# [7] = Immunosuppressive activity in Balb/c mouse B cells assessed as inhibition of LPS-induced cell proliferation at 10^-5 M after 48 hrs by MTT assay; format: functional; how it was run: as §1
# [8] = Cytotoxicity against in Balb/c mouse B cells at 10^-5 M after 48 hrs by MTT assay; format: cell-based; details: 10 µM; how it was run: as §1
# [9] = Immunostimulant activity in Balb/c mouse T cells assessed as inhibition of concanavalin A-induced cell proliferation at 10^-4 M after 48 hrs by MTT assay; format: functional; details: for inhibition at 100 µM: Mus musculus, Balb/c, T-cell, 48 h; how it was run: as §1
# [10] = Immunosuppressive activity in Balb/c mouse T cells assessed as inhibition of concanavalin A-induced cell proliferation at 10^-6 M after 48 hrs by MTT assay; format: functional; details: for inhibition at 1 µM: Mus musculus, Balb/c, T-cell, 48 h; how it was run: as §1
# [11] = Cytotoxicity against in Balb/c mouse B cells at 10^-4 M after 48 hrs by MTT assay; format: cell-based; details: 100 µM; how it was run: as §1
# [12] = Immunostimulant activity in Balb/c mouse T cells assessed as inhibition of concanavalin A-induced cell proliferation at 10^-5 M after 48 hrs by MTT assay; format: functional; how it was run: as §1
# [13] = Cytotoxicity against in Balb/c mouse T cells at 10^-4 M after 48 hrs by MTT assay; format: cell-based; details: t-cell, 100 µM; how it was run: as §1
# [14] = Immunosuppressive activity in Balb/c mouse T cells assessed as inhibition of concanavalin A-induced cell proliferation at 10^-4 M after 48 hrs by MTT assay; format: functional; how it was run: as §1
# [15] = Immunostimulant activity in Balb/c mouse B cells assessed as inhibition of LPS-induced cell proliferation at 10^-4 M after 48 hrs by MTT assay; format: functional; how it was run: as §1
# [16] = Immunostimulant activity in Balb/c mouse T cells assessed as inhibition of concanavalin A-induced cell proliferation at 10^-6 M after 48 hrs by MTT assay; format: functional; how it was run: as §1
# [17] = Immunostimulant activity in Balb/c mouse B cells assessed as inhibition of LPS-induced cell proliferation at 10^-6 M after 48 hrs by MTT assay; format: functional; how it was run: as §1
SMILES,inhibition at 10 µM [1],Activity [2],Activity [3],inhibition at 1 µM [4],inhibition at 100 µM [5],Activity [6],inhibition at 10 µM [7],Activity [8],inhibition (INH) [9],inhibition at 100 µM [9],inhibition (INH) [10],inhibition at 1 µM [10],Activity [11],inhibition at 10 µM [12],Activity [13],inhibition at 100 µM [14],inhibition at 100 µM [15],inhibition at 1 µM [16],inhibition at 1 µM [17]
Cc1cc(OCc2cnnn2-c2cc(F)ccc2I)c(C)c2c1CC[C@H]1[C@H](C)C(=O)O[C@@H]21,31.4%,Toxic,Toxic,20.8%,14.2%,Non-toxic,24.2%,Non-toxic,19.16%,19.2%,17.5%,21.4%,Toxic,10.8%,Toxic,–,–,–,–
Cc1cc(OCc2cnnn2-c2cccc(I)c2)c(C)c2c1CC[C@H]1[C@H](C)C(=O)O[C@@H]21,20%,Non-toxic,Non-toxic,15.8%,15.8%,Non-toxic,20%,Non-toxic,–,–,–,15.8%,Non-toxic,–,Non-toxic,3.15%,–,–,–
Cc1cc(OCc2cnnn2-c2ccc3c(c2)OCO3)c(C)c2c1CC[C@H]1[C@H](C)C(=O)O[C@@H]21,45.3%,Non-toxic,Non-toxic,14.7%,32.6%,Non-toxic,50.5%,Non-toxic,–,–,–,29.5%,Non-toxic,–,Non-toxic,29.5%,–,–,–
Cc1cc(OCc2cnnn2-c2ccc(C=O)cc2)c(C)c2c1CC[C@H]1[C@H](C)C(=O)O[C@@H]21,6.66%,Non-toxic,Non-toxic,24.2%,35%,Non-toxic,22.5%,Non-toxic,–,–,–,5.83%,Non-toxic,–,Non-toxic,20.8%,–,–,–
Cc1cc(OCc2cnnn2-c2cccc(C(N)=O)c2)c(C)c2c1CC[C@H]1[C@H](C)C(=O)O[C@@H]21,29.5%,Non-toxic,Non-toxic,44.2%,8.42%,Non-toxic,36.8%,Non-toxic,–,–,–,28.4%,Non-toxic,–,Non-toxic,6.31%,–,–,–
Cc1cc(OCc2cnnn2-c2cccc(O)c2)c(C)c2c1CC[C@H]1[C@H](C)C(=O)O[C@@H]21,–,Toxic,Toxic,19.2%,9.16%,Non-toxic,7.5%,Non-toxic,–,–,–,5.83%,Non-toxic,22.5%,Non-toxic,10%,–,–,–
COc1cc(-n2nncc2COc2cc(C)c3c(c2C)[C@@H]2OC(=O)[C@@H](C)[C@@H]2CC3)cc(OC)c1OC,14.7%,Non-toxic,Non-toxic,16.8%,14.7%,Non-toxic,26.3%,Non-toxic,–,–,–,20%,Non-toxic,–,Non-toxic,16.8%,–,–,–
CC1=C2[C@H]3OC(=O)[C@@H](C)[C@@H]3CC[C@@]2(C)C=CC1=O [SANTONIN],–,Non-toxic,Non-toxic,23.1%,-36.8%,Non-toxic,25.6%,Non-toxic,–,–,–,-40.2%,Non-toxic,3.65%,Non-toxic,-6.09%,–,–,–
Cc1cc(O)c(C)c2c1CC[C@H]1[C@H](C)C(=O)O[C@@H]21,24.4%,Non-toxic,Non-toxic,23.1%,–,Non-toxic,23.9%,Non-toxic,–,80.5%,–,20.7%,Non-toxic,–,Non-toxic,–,18.8%,–,–
Cc1cc(OCc2cnnn2-c2cc(F)c(F)cc2Br)c(C)c2c1CC[C@H]1[C@H](C)C(=O)O[C@@H]21,20%,Toxic,Toxic,20%,7.14%,Toxic,21.4%,Toxic,–,–,–,–,Toxic,–,Toxic,15.7%,–,21.4%,–
COc1ccc2cc(-n3nncc3COc3cc(C)c4c(c3C)[C@@H]3OC(=O)[C@@H](C)[C@@H]3CC4)ccc2c1,95.1%,Non-toxic,Non-toxic,25.6%,28.2%,Non-toxic,94%,Non-toxic,–,–,–,93.9%,Non-toxic,–,Non-toxic,93.9%,–,–,–
Cc1ccc(I)cc1-n1nncc1COc1cc(C)c2c(c1C)[C@@H]1OC(=O)[C@@H](C)[C@@H]1CC2,20%,Non-toxic,Non-toxic,34.7%,16.8%,Non-toxic,14.7%,Non-toxic,–,–,–,15.8%,Non-toxic,–,Non-toxic,15.8%,–,–,–
Cc1cc(OCc2cnnn2-c2ccc(Cl)nc2)c(C)c2c1CC[C@H]1[C@H](C)C(=O)O[C@@H]21,–,Toxic,Toxic,–,–,Non-toxic,8.57%,Non-toxic,–,8.57%,–,20.8%,Non-toxic,12.8%,Non-toxic,–,75.7%,–,45.7%
Cc1cc(OCc2cnnn2-c2ccccc2C(F)(F)F)c(C)c2c1CC[C@H]1[C@H](C)C(=O)O[C@@H]21,30%,Non-toxic,Non-toxic,–,11.4%,Non-toxic,31.4%,Non-toxic,–,–,–,7.14%,Non-toxic,–,Non-toxic,22.9%,–,–,62.9%
Cc1cc(OCc2cnnn2-c2c(Br)ccc(I)c2F)c(C)c2c1CC[C@H]1[C@H](C)C(=O)O[C@@H]21,–,Non-toxic,Non-toxic,8.57%,11.4%,Non-toxic,50%,Non-toxic,–,–,–,–,Non-toxic,–,Non-toxic,–,–,–,–
CC(=O)Nc1ccc(-n2nncc2COc2cc(C)c3c(c2C)[C@@H]2OC(=O)[C@@H](C)[C@@H]2CC3)cc1,–,Toxic,Toxic,25%,–,Non-toxic,15%,Non-toxic,–,27.5%,–,20%,Toxic,13.3%,Toxic,–,16.7%,–,–
Cc1cc(OCc2cnnn2-c2cccc(Br)c2COc2cccc(Br)c2)c(C)c2c1CC[C@H]1[C@H](C)C(=O)O[C@@H]21,–,Toxic,Toxic,24.2%,17.5%,Non-toxic,16.7%,Non-toxic,–,2.5%,–,14.2%,Non-toxic,–,Non-toxic,–,–,–,–
